{"source": "ChEMBL document CHEMBL4732066", "about": "“SP1-independent inhibition of FOXM1 by modified thiazolidinediones” (Eur J Med Chem, 2021)", "key": {"[1]": {"test": "Downregulation of FOXM1 expression in human MDA-MB-231 cells at 40 uM after 48 hrs by Western blot analysis relative to control", "assay_type": "functional", "method_in_brief": "(§1)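 MDA-MB-231 cells (RPMI, 10% FBS, 37 °C, 5% CO2) were treated in 6-well plates and lysed in RIPA buffer for 30 min after ice-cold PBS washes. Protein was quantified by Bradford and equal amounts run on 10% SDS-PAGE, then transferred to nitrocellulose and blocked in 10% milk/TBST for 45 min. Primary antibody was used at 1:1000 at 4 °C overnight, secondary for 45 min at RT, with chemiluminescent detection.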"}, "MDA-MB-231 [2]": {"tested_on": "MDA-MB-231", "test": "Downregulation of SP1 expression in human MDA-MB-231 cells at 80 uM after 24 hrs by Western blot analysis", "assay_type": "functional, cell-based", "method_in_brief": "as §1"}, "[3]": {"target": "T1, Forkhead box protein M1 (Homo sapiens) (UniProt Q08050)", "T1 sequence (whole entry)": "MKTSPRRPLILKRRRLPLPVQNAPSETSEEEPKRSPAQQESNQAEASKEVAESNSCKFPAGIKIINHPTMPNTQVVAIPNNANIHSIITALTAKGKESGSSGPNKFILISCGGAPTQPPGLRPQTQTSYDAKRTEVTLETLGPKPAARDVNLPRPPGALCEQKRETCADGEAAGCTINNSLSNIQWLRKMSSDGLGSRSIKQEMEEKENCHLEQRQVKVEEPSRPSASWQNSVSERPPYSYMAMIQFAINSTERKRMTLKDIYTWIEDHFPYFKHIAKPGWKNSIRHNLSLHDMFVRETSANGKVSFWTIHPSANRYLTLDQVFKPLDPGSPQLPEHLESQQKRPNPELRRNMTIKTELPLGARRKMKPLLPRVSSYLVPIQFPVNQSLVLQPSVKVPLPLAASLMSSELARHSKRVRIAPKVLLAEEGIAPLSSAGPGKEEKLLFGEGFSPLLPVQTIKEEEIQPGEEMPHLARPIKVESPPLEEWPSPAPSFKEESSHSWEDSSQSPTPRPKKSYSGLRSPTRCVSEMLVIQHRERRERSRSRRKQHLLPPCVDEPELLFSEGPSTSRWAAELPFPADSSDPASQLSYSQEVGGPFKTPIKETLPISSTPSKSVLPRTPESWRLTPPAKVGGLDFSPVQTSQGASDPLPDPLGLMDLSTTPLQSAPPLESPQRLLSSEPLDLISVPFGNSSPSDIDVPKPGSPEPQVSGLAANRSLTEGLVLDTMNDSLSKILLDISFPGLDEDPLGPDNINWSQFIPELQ", "test": "Inhibition of FOXM1 transcriptional activity in human MDA-MB-231 cells at 40 uM after 12 hrs by luciferase reporter gene assay", "assay_type": "cell-based", "method_in_brief": "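MDA-MB-231 cells were transiently transfected with equal amounts of 6x-FOXM1 firefly luciferase reporter and empty pGL4.10 backbone. After 24 h, cells were drug-treated for 12 h, PBS-washed and lysed in reporter lysis buffer. Firefly luciferase activity was read on equal total protein per lysate, in triplicate, with significance by one-way ANOVA.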"}, "Forkhead box protein M1": {"target": "T2, Forkhead box protein M1 (Homo sapiens, UniProt Q08050)", "T2 sequence (Q08050 whole entry)": "T1 sequence (whole entry)", "test": "Binding affinity to recombinant FOXM1 DBD (unknown origin) expressed in Escherichia coli BL21 (DE3) assessed as disruption of FOXM1-DNA complex preincubated for 1.5 hrs followed by DNA addition measured after 20 mins by EMSA"}, "MDA-MB-231 [4]": {"tested_on": "MDA-MB-231", "test": "Effect on SP1 expression in human MDA-MB-231 cells at 80 uM after 24 hrs by Western blot analysis", "assay_type": "functional, cell-based", "method_in_brief": "as §1"}}, "note": "Calls of active or inactive are those of the source. The rule behind the calls is not given here.", "data": [{"compound": "Nc1c(C(=O)Nc2ccc(F)cc2)sc2nc(-c3cccs3)cc(C(F)(F)F)c12", "values": [{"measurement": "inhibition at 40 µM", "setting": "[1]", "value": 80, "unit": "%"}]}, {"compound": "COC(=O)c1ccc(COc2ccc(/C=C3\\SC(=O)NC3=O)cc2OC)cc1", "values": [{"measurement": "inhibition at 40 µM", "setting": "[1]", "value": 80, "unit": "%"}]}, {"compound": "COc1cc(/C=C2\\SC(=O)NC2=O)ccc1OCc1ccc([N+](=O)[O-])cc1", "values": [{"measurement": "inhibition at 40 µM", "setting": "[1]", "value": 80, "unit": "%"}]}, {"compound": "COc1ccc(/C=C2\\SC(=O)NC2=O)cc1OCc1ccc([N+](=O)[O-])cc1", "values": [{"measurement": "inhibition at 40 µM", "setting": "[1]", "value": "> 90", "unit": "%"}]}, {"compound": "COC(=O)c1ccc(COc2ccc(/C=C3\\SC(=O)NC3=O)cc2[N+](=O)[O-])cc1", "values": [{"measurement": "inhibition at 40 µM", "setting": "[1]", "value": 80, "unit": "%"}]}, {"compound": "COc1ccc(/C=C2\\SC(=O)NC2=O)cc1OCc1ccc(C(F)(F)F)cc1", "values": [{"measurement": "inhibition at 40 µM", "setting": "[1]", "value": 80, "unit": "%"}]}, {"compound": "O=C1NC(=O)/C(=C/c2ccc(OCc3ccc(C(F)(F)F)cc3)cc2)S1", "values": [{"measurement": "inhibition at 40 µM", "setting": "[1]", "value": "> 90", "unit": "%"}]}, {"compound": "O=C1NC(=O)/C(=C/c2ccc(OCc3ccc([N+](=O)[O-])cc3)cc2)S1", "values": [{"measurement": "inhibition at 40 µM", "setting": "[1]", "value": 80, "unit": "%"}]}, {"compound": "Cc1c(C)c2c(c(C)c1O)CCC(C)(COc1ccc(CC3SC(=O)NC3=O)cc1)O2", "note": "(stereo unspecified) [TROGLITAZONE]", "values": [{"measurement": "inhibition", "setting": "MDA-MB-231 [2]", "value": "Active"}, {"measurement": "inhibition at 40 µM", "setting": "[1]", "value": 80, "unit": "%"}, {"measurement": "inhibition", "setting": "[3]", "value": "Active"}, {"measurement": "IC50", "setting": "Forkhead box protein M1", "value": 122, "unit": "µM"}, {"measurement": "Ki", "setting": "Forkhead box protein M1", "value": 0.052, "unit": "µM"}]}, {"compound": "COc1cc(/C=C2\\SC(=O)NC2=O)ccc1OCc1ccc(C(F)(F)F)cc1", "values": [{"measurement": "Activity", "setting": "MDA-MB-231 [4]", "value": "inactive"}, {"measurement": "inhibition at 40 µM", "setting": "[1]", "value": "> 90", "unit": "%"}]}, {"compound": "O=C1NC(=O)/C(=C/c2ccc(OCc3ccc([N+](=O)[O-])cc3)c([N+](=O)[O-])c2)S1", "values": [{"measurement": "inhibition at 40 µM", "setting": "[1]", "value": 80, "unit": "%"}]}]}
